Numbered stars: 1 amine (or outer) side, 2 acyl side, 3 side chain; on linkers, the order of the positions; unused ones are H or OH. Square brackets hold non-standard residues; d marks the D form. Peptide text beside a SMILES is read from it. LeuΨ(S-CHOHCH2)Ala = CC(C)C[C@H](N[*:1])[C@@H](O)C[C@@H](C)C(=O)[*:2] Where only a bound is given, the exact number is not on record here.

A short description of series [1]: Half life in mouse brain by HPLC-FLU analysis. Type of series: ADME, tissue-based. The procedure, abridged:
(§1)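 Peptide solution (50 µM in PBS, 2% DMSO) was mixed 1:4 with human serum or 10% mouse brain homogenate (PBS, 0.5% Triton X-100) and incubated at 37 °C for varying times. Reactions were stopped with acetonitrile and proteins spun out. Intact peptide was quantified by HPLC-FLU against per-compound calibration curves, following decay to about 50%. t1/2 was interpolated from a monophasic model fit; n = 3.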

Series [2] in a line: Half life in human serum by HPLC-FLU analysis. Type of series: ADME, cell-free. The procedure, abridged:
as §1

The subject of series [3] is Brain. As to the kind of experiment: Retention time of the compound in female mouse brain treated with 0.53 mg/kg, iv (3S,6S,9S,12S,15S,18S,21R,23S,24S,27S,30S,33S)-33-acetamido-15-benzyl-3-carbamoyl-6-(2-carboxyethyl)-27-(carboxymethyl)-23-hydroxy-12-(4-hydroxybenzyl)-24,30-diisobutyl-18-isopropyl-9,21-dimethyl-5,8,11,14,17,20,26,29,32-nonaoxo-4,7,10,13,16,19,25,28,31-nonaazahexatriacontane-1,36-dioic acid by HPLC-FLU analysis. It is filed as ADME, organism-based. Conditions: in vivo. The procedure, abridged:
(§2)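 Female mice (8–12 weeks, 22–37 g) and male Wistar rats (8–12 weeks, 182–201 g) were fasted 24 h, then dosed iv at 0.53 mg/kg in PBS, in triplicate. Animals were sacrificed at 0.5, 1 and 2 h under pentobarbital. Blood was taken by cardiac puncture and brains perfused with chilled saline. Serum was acetonitrile-precipitated. Whole mouse brain, or rat cortex and hippocampus, was homogenized with an internal standard, HPLC-purified, then analysed by HPLC-FLU and ESI LC-MS.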

In series [4] the test system is Cortex. As to the kind of experiment: Drug formation in Wistar rat brain cortex treated with 0.53 mg/kg, iv (3S,6S,9S,12S,15S,18S,21R,23S,24S,27S,30S,33S)-33-acetamido-15-benzyl-3-carbamoyl-6-(2-carboxyethyl)-27-(carboxymethyl)-23-hydroxy-12-(4-hydroxybenzyl)-24,30-diisobutyl-18-isopropyl-9,21-dimethyl-5,8,11,14,17,20,26,29,32-nonaoxo-4,7,10,13,16,19,25,28,31-nonaazahexatriacontane-1,36-dioic acid measured after 2 hrs by …. Conditions: in vivo. Type of series: ADME, organism-based.

The nature of series [5]: Drug uptake in female mouse brain at 0.53 mg/kg, iv up to 1 hr by HPLC-FLU analysis. The note with it: read-out: Drug uptake. Type of series: ADME, organism-based. The procedure, abridged: as §2
Series [6] concerns Brain. As to the kind of experiment: Drug formation in female mouse brain treated with 0.53 mg/kg, iv (3S,6S,9S,12S,15S,18S,21R,23S,24S,27S,30S,33S)-33-acetamido-15-benzyl-3-carbamoyl-6-(2-carboxyethyl)-27-(carboxymethyl)-23-hydroxy-12-(4-hydroxybenzyl)-24,30-diisobutyl-18-isopropyl-9,21-dimethyl-5,8,11,14,17,20,26,29,32-nonaoxo-4,7,10,13,16,19,25,28,31-nonaazahexatriacontane-1,36-dioic acid measured up to 2 hrs by HPLC-FLU/LC-MS …. Conditions: in vivo. It is filed as ADME, organism-based.

The species named for the next series is Homo sapiens. As to the kind of experiment: Selectivity ratio of Ki(app) for human recombinant BACE2 to Ki for human recombinant BACE1.
Series [7] concerns Serum. As to the kind of experiment: Drug formation in Wistar rat serum treated with 0.53 mg/kg, iv (3S,6S,9S,12S,15S,18S,21R,23S,24S,27S,30S,33S)-33-acetamido-15-benzyl-3-carbamoyl-6-(2-carboxyethyl)-27-(carboxymethyl)-23-hydroxy-12-(4-hydroxybenzyl)-24,30-diisobutyl-18-isopropyl-9,21-dimethyl-5,8,11,14,17,20,26,29,32-nonaoxo-4,7,10,13,16,19,25,28,31-nonaazahexatriacontane-1,36-dioic acid measured after 2 hrs by HPLC-FLU/LC-MS …. The note with it: in vivo. Type of series: ADME, organism-based.

A further series concerns Caco-2. As to the kind of experiment: Cytotoxicity against human Caco2 cells assessed as cell viability at 25 to 50 uM after 24 hrs by MTS assay. Type of series: cell-based. The note with it: caco-2, 24 h. The method in brief:
(§3)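 Confluent Caco-2 cells (passage 26 to 41, grown in high-glucose DMEM with 10% FBS and 1% non-essential amino acids) exposed to test compounds from 2.5 nM to 50 µM in DMEM with 0.5% FBS for 4 h or 24 h. Medium replaced by MTS, 4 h at 37 °C, absorbance read at 490 nm. Viability given as % of cells in 0.5% FBS DMEM.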

Series [8] can be described thus: Cytotoxicity against human Caco2 cells assessed as cell viability at 25 to 50 uM after 4 to 24 hrs by MTS assay. Type of series: cell-based. The note with it: Caco-2 cells, read-out: Activity. The method in brief:
as §3
For orientation: Formazan colour is commonly taken as a measure of viable cells.

Series [9] deals with Serum. As to the kind of experiment: Metabolic stability in female mouse serum at 0.53 mg/kg, iv by HPLC-FLU analysis. It is filed as ADME, organism-based. Conditions: in vivo. The method in brief:
as §2

Series [10] deals with Cortex. As to the kind of experiment: Metabolic stability in Wistar rat brain cortex at 0.53 mg/kg, iv after 2 hrs by HPLC-FLU analysis. It is filed as ADME, organism-based. Conditions: in vivo. The procedure, abridged:
as §2

Series [11] concerns Brain. As to the kind of experiment: Retention time of the compound in female mouse brain at 0.53 mg/kg, iv by HPLC-FLU analysis. Type of series: ADME, organism-based. Conditions: in vivo. The method in brief: as §2
For series [12], the system named is Serum. Nature of the series: Metabolic stability in Wistar rat serum at 0.53 mg/kg, iv after 2 hrs by HPLC-FLU analysis. It is filed as ADME, organism-based. Conditions: in vivo. The procedure, abridged: as §2

The term half-life denotes the time needed for the level to fall by half in the phase considered. On to `CC(C)C[C@H](NC(=O)[C@@H](N)CCC(=O)O)C(=O)N[C@@H](CC(=O)O)C(=O)N[C@@H](CC(C)C)[C@@H](O)C[C@@H](C)C(=O)N[C@H](C(=O)N[C@@H](Cc1ccccc1)C(=O)N[C@@H](Cc1ccc(O)cc1)C(=O)N[C@@H](C)C(=O)N[C@@H](CCC(=O)O)C(=O)N[C@@H](CC(=O)O)C(=O)O)C(C)C` (H-ELD[LeuΨ(S-CHOHCH2)Ala]VFYAED-OH), for which the values for the half-life in series [1] and in series [2] were 6 h and 3 h, respectively. The Retention_time in the series on Brain [3] amounted to 22.9 min. For the same molecule, the Drug metabolism result in the series on Cortex [4], with Brain [6] and in the series with Serum [7] was “metabolite_detected” throughout. In addition, the concentration at 1 h in series [5] was found to be 20 nM. Further, the Ratio in the series listed under Homo sapiens came out at 7.5.
As for `CC(C)C[C@H](NC(=O)[C@@H](N)CCC(=O)O)C(=O)N[C@@H](CC(=O)O)C(=O)N[C@@H](CC(C)C)[C@@H](O)C[C@@H](C)C(=O)N[C@H](C(=O)N[C@@H](Cc1ccccc1)C(=O)N[C@@H](Cc1ccccc1)C(=O)N[C@@H](C)C(=O)N[C@@H](CCC(=O)O)C(=O)N[C@@H](CC(=O)O)C(N)=O)C(C)C` (H-ELD[LeuΨ(S-CHOHCH2)Ala]VFFAED-NH2), the Activity result with Caco-2 is recorded as “Non-toxic”. Moreover, the Ratio in the series listed under Homo sapiens was found to be 3.7. The viability at 50 µM in series [8] is above 80%.
Regarding `CC(=O)N[C@@H](CCC(=O)O)C(=O)N[C@@H](CC(C)C)C(=O)N[C@@H](CC(=O)O)C(=O)N[C@@H](CC(C)C)[C@@H](O)C[C@@H](C)C(=O)N[C@H](C(=O)N[C@@H](Cc1ccccc1)C(=O)N[C@@H](Cc1ccc(O)cc1)C(=O)N[C@@H](C)C(=O)N[C@@H](CCC(=O)O)C(=O)N[C@@H](CC(=O)O)C(N)=O)C(C)C` (Ac-ELD[LeuΨ(S-CHOHCH2)Ala]VFYAED-NH2), the half-life in [1] is 3.43 h; in series [2], 6 h. Also, the Stability entry with Serum [9] is listed as “Unstable”; in the series on Cortex [10], “Unstable”; in the series on Serum [12], “Stable”. The Activity entry in the series on Caco-2 is reported as “Non-toxic”. Further, the Retention_time in the series with Brain [11] is reported as 23.6 min. In addition, in the series filed under Homo sapiens, the Ratio came to 9.2. In series [8], the viability at 50 µM was above 80%.
Consider `CC(C)C[C@H](NC(=O)[C@@H](N)CCC(=O)O)C(=O)N[C@@H](CC(=O)O)C(=O)N[C@@H](CC(C)C)[C@@H](O)C[C@@H](C)C(=O)N[C@H](C(=O)N[C@@H](CCC(=O)O)C(=O)N[C@@H](Cc1ccccc1)C(=O)O)C(C)C` (H-ELD[LeuΨ(S-CHOHCH2)Ala]VEF-OH), for which the half-life in [1] was 5.8 h; in series [2], 2.2 h. Further, the Activity entry in the series on Caco-2 was “Non-toxic”. Also, in series [8], the viability at 50 µM is above 80%.
On to `CC(C)C[C@H](NC(=O)[C@@H](N)CCC(=O)O)C(=O)N[C@@H](CC(=O)O)C(=O)N[C@@H](CC(C)C)[C@@H](O)C[C@@H](C)C(=O)N[C@H](C(=O)N[C@@H](Cc1ccccc1)C(=O)N[C@@H](Cc1ccc(O)cc1)C(=O)N[C@@H](C)C(=O)N[C@@H](CCC(=O)O)C(=O)N[C@@H](CC(=O)O)C(N)=O)C(C)C` (H-ELD[LeuΨ(S-CHOHCH2)Ala]VFYAED-NH2), for which the half-life was 2.3 h in series [1] and 2.1 h in series [2]. In addition, the Activity result in the series on Caco-2 is reported as “Non-toxic”. In addition, the Ratio in the series listed under Homo sapiens is 7.5. In addition, the viability at up to 50 µM in series [8] was above 80%.

The values above are taken from ChEMBL document CHEMBL3588858, “Peptidomimetic β-Secretase Inhibitors Comprising a Sequence of Amyloid-β Peptide for Alzheimer's Disease” (J Med Chem, 2015).
